According to ChEMBL document CHEMBL4138290, “Highly Oxidized Guaianolide Sesquiterpenoids with Potential Anti-inflammatory Activity from Chrysanthemum indicum” (J Nat Prod, 2018):
pIC50: −log10 of the molar value. Calls of active or inactive are those of the source. No cut-off for these calls is given here.

Experiments:
RAW264.7 [1] = test: Antiinflammatory activity in mouse RAW264.7 cells assessed as inhibition of LPS-induced NO production after 18 hrs by Griess assay; type: functional, cell-based; details: RAW264.7, 18 h
Method in brief: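 RAW264.7 murine macrophages (DMEM, 10% FBS, pen-strep, 37 °C, 5% CO2) seeded 6 × 10^4 cells/well for 18 h. Compound added with 1 μg/mL LPS for 18 h. Supernatant nitrite read with Griess reagent (10 min, OD 540 nm). Inhibition relative to DMSO-only control. L-NMMA as positive control. IC50 is mean ± SD of three independent experiments.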

RAW264.7 [2] = test: Inhibition of ERK phosphorylation in LPS-induced mouse RAW264.7 cells at 1.25 to 5 uM incubated with compound for 1 hr followed by LPS stimulation measured after 4 hrs by Western blot analysis; type: cell-based
Method in brief: (§1)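 Western blot of MAPK phosphorylation in RAW264.7 cells. Cells pretreated with or without compound (1.25, 2.5, 5.0 μM) for 1 h, then LPS (0.1 μg/mL) for 4 h. Lysed in 1% RIPA, BCA protein assay, SDS-PAGE, PVDF, milk block 2 h at 25 °C, primary antibody 12 h at 4 °C, then secondary at room temperature.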

RAW264.7 [3] = test: Cytotoxicity against LPS-induced mouse RAW264.7 cells assessed as reduction in cell viability at 6.25 uM after 18 hrs by MTT assay; type: cell-based; details: raw264.7, 18 h
Method in brief: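 RAW264.7 cells were seeded at 5 × 10^3/well for 18 h, then exposed to compound at various concentrations with or without LPS (1.0 μg/mL) for 18 h. MTT (5 mg/mL, 20 μL) added for 4 h. Formazan dissolved in DMSO and read at 570 nm. Viability is relative to the DMSO-only control, set as 100%.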

RAW264.7 [4] = test: Downregulation of COX-2 in LPS-induced mouse RAW264.7 cells at 2.5 uM by Western blot analysis; type: functional, cell-based
Method in brief: (§2)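 Western blot in RAW264.7 cells treated with compound under LPS (1 μg/mL) stimulation. Cells lysed in 1% RIPA and protein quantified by BCA. SDS-PAGE, PVDF transfer, 5% skim milk block for 2 h at 25 °C, primary antibody 12 h at 4 °C, then secondary at room temperature.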

[5] = molecular target: MAP kinase p38 (Mus musculus) (UniProt P47811+O08911+Q9WUI1+Q9Z1B7); test: Inhibition of p38 phosphorylation in LPS-induced mouse RAW264.7 cells at 1.25 to 5 uM incubated with compound for 1 hr followed by LPS stimulation measured after 4 hrs by Western blot analysis; type: cell-based; method in brief: as §1
RAW264.7 [6] = test: Inhibition of JNK phosphorylation in LPS-induced mouse RAW264.7 cells at 1.25 to 5 uM incubated with compound for 1 hr followed by LPS stimulation measured after 4 hrs by Western blot analysis; type: cell-based; method in brief: as §1
RAW264.7 [7] = test: Inhibition of NF-kappaB in LPS-induced mouse RAW264.7 cells assessed as decrease in STAT3 phosphorylation at 1.25 to 5 uM by Western blot analysis; type: cell-based; method in brief: as §2
RAW264.7 [8] = test: Downregulation of iNOS in LPS-induced mouse RAW264.7 cells at 2.5 uM by Western blot analysis; type: functional, cell-based; method in brief: as §2
[9] = molecular target: Transcription factor p65 (Mus musculus) (UniProt Q04207); test: Inhibition of LPS-induced NF-kB p65 nuclear translocation in mouse RAW264.7 cells at 1.25 to 5 uM by Western blot analysis; type: cell-based; method in brief: as §2
RAW264.7 [10] = test: Downregulation of total NF-kappaB level in LPS-induced mouse RAW264.7 cells at 1.25 to 5 uM by Western blot analysis; type: functional, cell-based; method in brief: as §2

Sequence of Transcription factor p65 (Mus musculus) (Q04207 whole entry): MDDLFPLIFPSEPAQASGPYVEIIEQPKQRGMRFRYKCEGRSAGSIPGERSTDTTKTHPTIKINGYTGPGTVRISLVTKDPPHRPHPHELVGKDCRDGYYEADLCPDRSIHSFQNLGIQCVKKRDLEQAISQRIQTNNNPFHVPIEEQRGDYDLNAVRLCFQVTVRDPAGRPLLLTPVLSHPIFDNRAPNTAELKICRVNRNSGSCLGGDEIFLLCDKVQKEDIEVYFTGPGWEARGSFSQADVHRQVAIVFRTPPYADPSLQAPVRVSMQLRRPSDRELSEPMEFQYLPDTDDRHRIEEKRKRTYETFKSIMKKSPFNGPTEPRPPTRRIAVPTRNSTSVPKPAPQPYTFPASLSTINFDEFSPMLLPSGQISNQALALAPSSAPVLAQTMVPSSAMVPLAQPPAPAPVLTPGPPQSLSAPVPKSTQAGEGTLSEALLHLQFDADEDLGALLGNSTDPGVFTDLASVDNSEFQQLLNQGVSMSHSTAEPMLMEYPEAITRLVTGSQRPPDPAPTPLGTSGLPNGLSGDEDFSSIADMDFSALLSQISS

| SMILES | pIC50 (RAW264.7 [1]) | other results |
| --- | --- | --- |
| C=C1C(=O)O[C@H]2[C@H]1C[C@@H](OC(=O)/C(C)=C\C)[C@@](C)(O)[C@]13O[C@H]1[C@H]1O[C@@]1(C)[C@H]23 | 5.40 | – |
| C=C1C(=O)O[C@H]2[C@H]1CC[C@@](C)(O)[C@]13O[C@H]1[C@@H](O)[C@](C)(O)[C@H]23 | 4.67 | – |
| C=C1C(=O)O[C@H]2[C@H]1C[C@@H](OC(=O)/C(C)=C\C)[C@@](C)(O)[C@@]13O[C@@H]1[C@@H]1O[C@]1(C)[C@H]23 | 5.85 | inhibition (RAW264.7 [2]): Active; Activity (RAW264.7 [3]): Non-Toxic; Activity (RAW264.7 [4]): Active; inhibition [5]: Active; inhibition (RAW264.7 [6]): Active; inhibition (RAW264.7 [7]): Active; Activity (RAW264.7 [8]): Active; inhibition [9]: Active; Activity (RAW264.7 [10]): Active |
| C=C1C(=O)O[C@H]2[C@H]1CC[C@@](C)(O)[C@]13C=C[C@](C)([C@@H]21)[C@]1(C3)C(=O)O[C@H]2[C@H]1CC[C@@](C)(O)[C@]13O[C@H]1[C@@H](O)[C@](C)(O)[C@H]23 | < 4.30 | – |
| C=C1C(=O)O[C@H]2[C@@H]1[C@@H](OC(=O)C=C(C)C)C[C@@](C)(O)[C@@]13C=C[C@@](C)(OO1)[C@H]23 | 5.14 | – |
| C=C1C(=O)O[C@H]2[C@H]1C[C@@H](OC(=O)/C(C)=C/C)[C@@](C)(O)[C@]13O[C@H]1[C@H]1O[C@@]1(C)[C@H]23 | 5.20 | – |
| C=C1C(=O)O[C@H]2[C@@H]1[C@@H](OC(=O)/C(C)=C/C)C[C@@](C)(O)[C@@]13C=C[C@@](C)(OO1)[C@H]23 | 5.47 | – |
| C=C1C(=O)O[C@H]2[C@H]1C[C@@H](OC(=O)/C(C)=C/C)[C@@](C)(O)[C@@]13O[C@@H]1[C@@H]1O[C@]1(C)[C@H]23 | 5.41 | – |
| C=C1C(=O)O[C@H]2[C@H]1CC[C@@](C)(O)[C@]13C=C[C@](C)([C@@H]21)[C@]1(C3)C(=O)O[C@H]2[C@H]1CC[C@@](C)(O)[C@]13O[C@H]1[C@@H](O)[C@@](C)(O)[C@H]23 | < 4.30 | – |
| C=C1C(=O)O[C@H]2[C@H]1C[C@@H](OC(=O)/C(C)=C\C)[C@@](C)(O)[C@]13O[C@H]1[C@@H](O)[C@@](C)(O)[C@H]23 | 5.15 | – |
| C=C1C(=O)O[C@H]2[C@H]1C[C@@H](OC(=O)C=C(C)C)[C@@](C)(O)[C@@]13O[C@@H]1[C@@H]1O[C@]1(C)[C@H]23 | 5.32 | – |
| CNC(=N)NCCC[C@H](N)C(=O)O [TILARGININE] | 4.59 | – |
| C=C(C)C(=O)O[C@@H]1C[C@H]2C(=C)C(=O)O[C@@H]2[C@H]2[C@](C)(O)[C@@H](Cl)[C@@H]3O[C@@]32[C@]1(C)O | 5.01 | – |
